Assay results collected from several papers.
Target: Rho-associated protein kinase 2 (ROCK2, Homo sapiens, UniProt O75116)

Compound	test	conditions	quantity	value
CC#CC(=O)N1CCC[C@H]1c1nc(-c2ccc(C(=O)Nc3ccccn3)cc2)c2c(N)nccn12	enzyme activity, inhibitor	1 µM	inhibition	29%
CN1CCN(C(=O)c2ccc(NC(=O)Nc3ccc(N(C)c4ccnc(Nc5ccc(CS(C)(=O)=O)cc5)n4)cc3)cc2)CC1	binding	1 µM	remaining binding	1.5%
C#Cc1cnc(Nc2ccnc(CO)c2)nc1Nc1ccccc1S(C)(=O)=NC#N (stereo not drawn)	cell-free assay	1 µM	remaining signal	49%
C[C@H]1CC[C@H](n2c3cnccc3c3cnc(Nc4ccc5c(n4)CCN(C(=O)CO)C5)nc32)CC1	cell-free assay	1 µM	remaining signal	95%
Cc1cc(O)c(-c2ccc([C@@H](C)CN(C)C)cc2)c2c1[nH]c(=O)c1sccc12	enzyme activity, inhibitor	0.1 µM	inhibition	14.6%
N#Cc1ccc(NC(=O)Nc2ccccc2)cc1	cell-free assay, competition with immobilised ligand	25 µM	remaining binding	63%
C#Cc1cc(-c2cc(Nc3nc(N[C@@H](C)c4ccc(F)cn4)ncc3Cl)n[nH]2)ccc1C=O	enzyme activity, inhibitor	0.2 µM	inhibition	5.91%
C=CC(=O)N1CCC[C@@H](n2nc(-c3ccc(Oc4ccccc4)cc3)c3c(N)ncnc32)C1	enzyme activity, inhibitor	1 µM	inhibition	0%
CCCCC(=O)Nc1ccc(-c2ccc3ncn(CCC)c(=O)c3c2)cn1	binding, competition with immobilised ligand	0.5 µM	remaining binding	100%
